Results reported in PMC4355043 (Bioorganic & medicinal chemistry letters, 2014).

Tests used:
Type in all cases: cell-based
HIV-2CDC310319 = experiment: replication of fully infectious virus in primary human PBMCs, HIV-2 isolate; details: result in words
Procedure, shortened: (§1)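 Primary human PBMCs infected with fully infectious isolates from HIV-1 subtypes A, B, C and D, plus one HIV-2 isolate, to measure inhibition of viral replication. Toxicity to the same PBMCs was assessed concomitantly with an MTS assay. IC50 is the half-maximal inhibitory concentration and TC50 the half-maximal toxic concentration. Antiviral index is calculated as TC50/IC50.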

[1] = system: HIV-1 94US_33931 N (subtype B); details: isolate 94US_33931 N
Procedure, shortened: as §1

[2] = system: HIV-1 98US_MSC5016 (subtype C); details: isolate 98US_MSC5016, subtype C
[3] = system: HIV-1 99UG_A07412M1 (subtype D); details: isolate 99UG_A07412M1, subtype D
Procedure, shortened: as §1

[4] = system: HIV-1 92UG037 (subtype A); experiment: replication of fully infectious virus in primary human PBMCs, isolate 92UG037; details: isolate 92UG037, subtype A
[5] = system: primary human peripheral blood mononuclear cells (PBMCs); experiment: toxicity to PBMCs using an MTS assay; details: run concomitantly with each isolate
Procedure, shortened: as §1

[6] = system: HIV-1 91US004 (subtype B); experiment: replication of fully infectious virus in primary human PBMCs, isolate 91US004; details: isolate 91US004, subtype B
Procedure, shortened: as §1

[7] = system: amphotropic murine leukemia virus (AMLV) Env pseudotyped HIV-1 virus; details: result in words

Which results are given for `COc1cnc(-n2cnc(C)n2)c2[nH]cc(C(=O)C(=O)N3CC4CN(C(=O)C5=CCCCC5)CC4C3)c12` (stereo not drawn) [SC26]?
effect on the replication of an HIV-2 isolate (HIV-2CDC310319): no effect; Antiviral index (TC50/IC50) [1]: > 166,666; Antiviral index (TC50/IC50) [2]: >25.6; Antiviral index (TC50/IC50) [3]: >204; Antiviral index (TC50/IC50) [4]: >3.97; C50 (half-maximal toxic concentration) [5]: >100 MM; Antiviral index (TC50/IC50) [6]: >513

For `COc1cnc(Cl)c2[nH]cc(C(=O)C(=O)N3CC4CN(C(=O)c5ccccc5)CC4C3)c12` (stereo not drawn) [SC07], which “inhibition of AMLV-pseudotyped HIV-1 (specificity)” value [7] is on record?
Its value is “no inhibition”.

With `COc1ncc(OC)c2c(C(=O)C(=O)N3CC4CN(C(=O)c5ccccc5)CC4C3)c[nH]c12` (stereo not drawn) [SC08] as the compound, how does the “inhibition of AMLV-pseudotyped HIV-1 (specificity)” value [7] read?
The value was “no inhibition”.
